Bioassay records: PubChem, several laboratories
Gli-Sufu block = Gli-Sufu pathway antagonists, primary screen, luciferase luminescence, Sufu-KO-LIGHT cells, uHTS; 0.74% of 340,000 active; AID 588413, 2011; inhibition, % at 5 µM; Sufu-KO-LIGHT fibroblasts, Gli luciferase reporter luminescence;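 active = inhibition above about 55%, limit read from the data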
UPR CHOP act = activators of apoptotic CHOP UPR arm, primary screen, cell-based, CHO-CHOP luciferase reporter, luminescence, uHTS | AID 449763, 2010 | UPR activation; percent of tunicamycin response over DMSO baseline | activation, % at 10 µM | 0.34% of 330,000 active;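 active = at 10 µM dose, activation of 40% or more, normalized to positive control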
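Test system: CHO CHOP reporter cells. Input: 500 CHO-CHOP cells per well. Medium: F12 with 10% FBS. Technique: luciferase luminescence. Measure: percent activation relative to tunicamycin control. Dosing: 10 µM compound, 0.5% DMSO. Timing: 16-18 h cell attachment, then 6 h compound exposure, 37 °C.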
UPR XBP1 act = activators of adaptive XBP1 UPR arm, primary screen, cell-based, CHO-XBP1 luciferase reporter, luminescence, uHTS; IRE1-XBP1 UPR activation; percent of tunicamycin response, DMSO as zero; activation, % at 20 µM; 0.33% of 330,000 active; AID 463104, 2010;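 active = versus positive control, 20 µM dose yields 30% or more activation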
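Test system: CHO-XBP1 luciferase reporter cells | Buffer or medium: Serum-containing F12 medium, 10% FBS | Schedule: 6 h compound exposure at 37 °C, 5% CO2 | Detection: Steady-Glo luciferase glow luminescence, 10 min after reagent addition | Read-out basis: Activation, % of tunicamycin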
Jurkat NFkB inh = inhibitors of induced NF-kB luciferase reporter, primary screen, TCR NF-kB activation inhibitor project, cell-based, luminescence, uHTS; 0.53% of 330,000 active; Jurkat, PMA/ionomycin-induced NF-kB luciferase reporter; inhibition, % at 4 µM; AID 435003, 2010; in the data active = inhibition above about 50%
CHOP inh = inhibitors of CHOP promoter induction, primary screen, cell-based, unfolded protein response, luciferase reporter; 3.8% of 220,000 active; inhibition, % at 10 µM; CHO-K1 CHOP-promoter luciferase, tunicamycin-induced, 15-18 h;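 active = compounds that reduced the stress-induced luciferase reporter signal by more than about 70% of percent inhibition, limit read from the data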
697 NFkB inh = inhibitors of PMA/ionomycin-induced NF-kB reporter, 697 cells, primary screen, B-cell NF-kB inhibitor project, cell-based, luminescence, uHTS; 697 B-cell NF-kB luciferase reporter, 16 h; inhibition, % at 4 µM; 0.33% of 330,000 active; AID 435022, 2010; in the data active = inhibition above about 35%
UPR CHOP confirm = activators of apoptotic CHOP UPR arm, confirmation, cell-based, CHO-CHOP luciferase reporter, single concentration; shares compounds with UPR CHOP act; CHO-CHOP cells, CHOP-luciferase reporter luminescence; percent of tunicamycin response, DMSO as zero; activation, % at 10 µM; 64% of 1,000 active; in the data active = activation above about 33%
Each line names hits and unclear results; the compound was inactive in the other large screens (follow-up assays come after a bar, where shown). Sampled rows, rich in hits. Any-hit rate of the full collection: about 3.9%.

CC(C)c1ccc(NC(=O)COC(=O)[C@@H]2CCCN2C(=O)c2cccs2)cc1	none (no result: CHOP inh)
COc1ccc(-n2ncc(Cl)c(Cl)c2=O)cc1	UPR CHOP act 50 | UPR CHOP confirm inactive
CC(C)c1ccc(/C=C(\c2nc3ccccc3[nH]2)S(=O)(=O)c2ccccc2)cc1	UPR CHOP act 69 | UPR CHOP confirm 106
Cc1ccc(S(=O)(=O)N(C(=O)c2ccncc2)c2ccc(OC(=O)c3ccncc3)c3ccccc23)c(C)c1	UPR CHOP act 59 | UPR CHOP confirm 113
CN(C)C(=O)CSc1cccc2cccnc12	UPR CHOP act 214 | UPR CHOP confirm 205
CC(=O)c1sc2c(c1OC(=O)c1ccc(Cl)cc1)c(=O)n(-c1ccccc1)c(=S)n2-c1ccccc1	none (no result: UPR CHOP act, UPR XBP1 act, Jurkat NFkB inh, CHOP inh, 697 NFkB inh)
COc1cc2sc(NC(=O)c3ccco3)nc2cc1Cl	none (no result: CHOP inh)
COc1ccc(/C=C2\SC(N3CCCCC3)=NC2=O)cc1OC	none (no result: CHOP inh)
CCCn1c(CN2CCN(C(=O)OCC)CC2)nc2cc(NC(=O)C(C)C)ccc21	UPR CHOP act 50 (no result: CHOP inh) | UPR CHOP confirm inactive
Cc1ccc(NC(=O)c2ccc([N+](=O)[O-])o2)cc1S(=O)(=O)N1CCOCC1	UPR CHOP act 82 | UPR CHOP confirm 40
CC(=O)Nc1ccc(N=c2cc([N+](=O)[O-])cc(Cl)n2O)cc1	none (no result: CHOP inh)
Cc1cc(C)nc(Nc2ccc(Cl)cc2C)n1	none (no result: CHOP inh)
Cc1ccc(SC(=O)c2c(C)noc2-c2cc(C)on2)cc1	UPR CHOP act 57 | UPR CHOP confirm inactive
O=C(Nc1ccc(O)c2c(=O)cc(-c3cccc(Cl)c3)oc12)c1ccccc1Cl	UPR CHOP act 52 | UPR CHOP confirm 46
CCN(CC(=O)Nc1c(F)cccc1F)C(=O)CCc1nc2cc(S(=O)(=O)N3CCOCC3)ccc2n1C	none (no result: CHOP inh)
Cc1ccc2nc(-c3ccc(O)c(O)c3)cn2c1	UPR CHOP act 155 (no result: CHOP inh) | UPR CHOP confirm 61
Cc1ccc(C(=O)NC(C#N)=C(Cl)Cl)cc1	UPR CHOP act 136, CHOP inh 80 | UPR CHOP confirm 45
Cn1cc([N+](=O)[O-])c(C(=O)NC2CCCCCC2)n1	none (no result: CHOP inh)
O=C1c2cc(F)ccc2-n2c1nc1ccccc1c2=O	UPR CHOP act 77 (no result: CHOP inh) | UPR CHOP confirm inactive
CC(C)c1nnc(NC(=O)c2nc(S(=O)(=O)Cc3ccccc3)ncc2Cl)s1	UPR CHOP act 62 (no result: CHOP inh) | UPR CHOP confirm inactive
O=C(/C=C/c1ccc([N+](=O)[O-])cc1)/C=C/c1ccco1	UPR CHOP act 57 (no result: Gli-Sufu block, CHOP inh) | UPR CHOP confirm 108
Cc1ccc(/C=C/C(=O)N2CC(C)CC(C)C2)o1 (stereo not drawn)	UPR CHOP act 68 | UPR CHOP confirm inactive
CCCCC1CCC(C(=O)N(CCOC)c2c(N)n(CCCC)c(=O)[nH]c2=O)CC1 (stereo not drawn)	none (no result: CHOP inh)
O=C(O)/C=C/C(=O)c1ccc2c(c1)CCc1ccccc1-2	UPR CHOP act 126 (no result: CHOP inh) | UPR CHOP confirm inactive
O=C(/C(=C/c1ccc(Cl)cc1)c1nc2ccccc2[nH]1)c1cccs1	UPR CHOP act 87 | UPR CHOP confirm 85
CCOc1ccc2nc(SC3CC(=O)N(c4ccc(OC)cc4)C3=O)sc2c1 (stereo not drawn)	UPR CHOP act 45 | UPR CHOP confirm inactive
O=C(Nc1ccc(Cl)cc1)Nn1cnnc1	none (no result: CHOP inh)
Cn1c(=O)cc(OCC(=O)NC2CCCCC2)c2ccccc21	none
COc1ccc(OC)c(NC(=O)COC(=O)CCc2nc3ccccc3c(=O)[nH]2)c1	none (no result: CHOP inh)
Cc1cc(C)cc(OCC(=O)NNC(=S)NC(=O)C2CC2)c1	none (no result: CHOP inh)
CN(CC(=O)Nc1ccccc1Br)C(=O)C1CCN(C(=O)c2ccc(Cl)cc2)CC1	none (no result: CHOP inh)
O=C(NCc1ccccc1)NC(=O)c1ccc(Cl)cc1	none (no result: Gli-Sufu block, CHOP inh)
CCOc1ccccc1C(=O)NCC(=O)N1CCC(C)CC1	none (no result: CHOP inh)
COc1cc(CC(=O)OCC(=O)NCc2cccs2)cc(OC)c1OC	none (no result: CHOP inh)
CCOC(=O)C(=Cc1ccc(-n2ccnc2)cc1)C(=O)OCC	UPR CHOP act 188 | UPR CHOP confirm 142
COc1ccc(OC)c2sc(N(CCN(C)C)C(=O)/C=C/c3cccs3)nc12	UPR CHOP act 67 (no result: CHOP inh) | UPR CHOP confirm inactive
O=C(O)c1cn(-c2ccccc2)nc1-c1ccncc1	none
O=C(c1ccc(OC2CCN(CCCc3ccccc3)CC2)cc1)N1CCCC1	none (no result: CHOP inh)
Cc1ccccc1COC(=O)c1cc([N+](=O)[O-])ccc1N1CCOCC1	none (no result: CHOP inh)
COc1cc(NC(=O)CNc2cccc(S(=O)(=O)N3CCOCC3)c2)cc(OC)c1	UPR CHOP act 41 (no result: CHOP inh) | UPR CHOP confirm inactive
Cc1ccc(CN2CCC(Oc3cccc(C(=O)NCc4cccnc4)c3)CC2)o1	none (no result: CHOP inh)
COC(=O)c1cc(=O)n(Cc2ccco2)c(=Nc2ccc(F)c(Cl)c2)s1	UPR CHOP act 55 | UPR CHOP confirm 54
CCOC(=O)c1ccc(-c2c(-c3ccc(OC)cc3)oc(=O)c3cc(OC)c(OC)cc23)cc1F	none (no result: CHOP inh)
N=C1/C(=C/c2cccn2-c2ccc([N+](=O)[O-])cc2)C(=O)N=C2SC=CN12	UPR CHOP act 54 | UPR CHOP confirm inactive
Cn1ncc(Cl)c1C(=O)Nc1cccc(Cl)c1	none
Cc1cc(N2CCC(C)CC2)nc(-n2nc(C)cc2C)n1	UPR CHOP act 87 | UPR CHOP confirm inactive
CCOC(=O)C(=Cc1ccc(F)cc1)C(=O)OCC	UPR CHOP act 122 (no result: Gli-Sufu block) | UPR CHOP confirm 140
CC(NC(=O)C12CC3CC(CC(C3)C1)C2)C(=O)NN=Cc1ccc([N+](=O)[O-])o1 (stereo not drawn)	UPR CHOP act 197 (no result: CHOP inh) | UPR CHOP confirm inactive
C/C(=N\NC(=O)COc1ccccc1-c1ccccc1)c1ccccn1	UPR CHOP act 105 | UPR CHOP confirm 205
Cc1cc2oc(=O)cc(Cn3ccnc3)c2cc1Cl	none (no result: CHOP inh)
